Measured values of several laboratories.
Protocols differ between the studies behind these lines.
Target: Vascular endothelial growth factor receptor 2 (KDR, Homo sapiens, UniProt P35968)

COc1ccc(NC(=O)c2c(Nc3ccccc3)sc(C#N)c2NC(=O)CNc2ccc([N+](=O)[O-])cc2)cc1
remaining activity (enzyme activity, inhibitor; 10 µM): 71.8%

C[C@H](c1cccc(C#N)c1)n1cc(Cl)cc(C(N)=O)c1=N
remaining binding (cell-free assay, competition with immobilised ligand; 1 µM): 88%

O=C1NC(=O)c2cc(Nc3ccc(F)cc3)c(Nc3ccc(F)cc3)cc21
remaining signal (cell-free assay; 0.5 µM): 97.9%

CS(=O)(=O)NCC[C@H](NC(=O)c1cncc2c1cnn2-c1ccc(F)cc1)c1ccnc(S(C)(=O)=O)c1
remaining binding (cell-free assay, competition with immobilised ligand; 1 µM): 100%

COc1ccc(C=NNC(=O)c2sc(Nc3ccccc3)c(C(=O)Nc3ccc(OC)cc3)c2NC(C)=O)cc1
remaining activity (enzyme activity, inhibitor; 10 µM): 48.6%

O=C(CSc1nc2nccnc2c(=O)n1CCc1ccccc1)Nc1nccs1
inhibition (enzyme activity, inhibitor; 10 µM): 10%

COc1ccc(NC(=O)c2c(Nc3ccccc3)sc(C(=O)NN=Cc3ccc(OC)c(O)c3)c2NC(C)=O)cc1
remaining activity (enzyme activity, inhibitor; 1 µM): 63.2%

CNC(=O)c1cc2c(Oc3ccc(NC(=O)C4(C(=O)Nc5ccc(F)cc5)CC4)cc3)ccnc2cc1OC
inhibition (enzyme activity, inhibitor, radiometric; 1 µM): 82%

COc1cc2c(N3CCN(C(=O)Nc4ccc(OC(C)C)cc4)CC3)ncnc2cc1OCCCN1CCCCC1
remaining signal (cell-free assay; 0.5 µM): 106%

COc1ccc(NC(=O)c2c(Nc3ccccc3)sc(C#N)c2NC(=O)CNc2ccc(Br)cc2)cc1
remaining activity (enzyme activity, inhibitor; 0.1 µM): 66.2%

COc1cc2ncnc(Nc3ccc(Oc4ccccc4)c(C)c3C)c2cc1OC
inhibition (enzyme activity, inhibitor; 1 µM): 16%

CN(C)c1ncnc(-c2ccc3nc(Nc4cc(CN5CCN(C(=O)CC(F)(F)F)CC5)ccn4)[nH]c3c2)c1Cl
remaining binding (cell-free assay, competition with immobilised ligand; 1 µM): 74%

COc1ccc(NC(=O)c2c(Nc3ccccc3)sc(C(=O)NN=Cc3ccc(Cl)cc3)c2NC(C)=O)cc1
remaining activity (enzyme activity, inhibitor; 100 µM): 60.6%

COc1ccc(COc2ccc(Cc3cnc(N)nc3N)cc2OC)cc1
remaining signal (cell-free assay; 0.5 µM): 109%

COc1ccc2cc(OCC3(C(=O)O)CN(C(=O)c4ccc(F)cc4)C3)ccc2c1
remaining binding (cell-free assay, competition with immobilised ligand; 1 µM): 100%

CN(C)C1CCN(CC#Cc2nn(C3CCCC3)c3nc(NCc4ccccc4)ncc23)C1 (stereo not drawn)
inhibition (enzyme activity, inhibitor, FRET; 1 µM): 14%

Nc1ncnc2occ(-c3ccc(NC(=O)Nc4cc(C(F)(F)F)ccc4F)cc3)c12
remaining signal (cell-free assay; 20 µM): 0%

Cc1sc(C(=O)NC2COC2)cc1-n1cc(NC(=O)Nc2c(F)cccc2Cl)cn1
remaining activity (enzyme activity, inhibitor; 10 µM): 88.2%
